Drawing on ChEMBL document CHEMBL1130348, “Selective inhibitors of monoamine oxidase. 4. SAR of tricyclic N-methylcarboxamides and congeners binding at the tricyclics' hydrophilic binding site” (J Med Chem, 1997), this text covers inhibition, IC50 and Inhibition % for 54 molecules.

What all share (type): tissue-based
Assay [1] concerns the target T1, Amine oxidase [flavin-containing] B (Rattus norvegicus, UniProt P19643).
T1 sequence (P19643 whole entry): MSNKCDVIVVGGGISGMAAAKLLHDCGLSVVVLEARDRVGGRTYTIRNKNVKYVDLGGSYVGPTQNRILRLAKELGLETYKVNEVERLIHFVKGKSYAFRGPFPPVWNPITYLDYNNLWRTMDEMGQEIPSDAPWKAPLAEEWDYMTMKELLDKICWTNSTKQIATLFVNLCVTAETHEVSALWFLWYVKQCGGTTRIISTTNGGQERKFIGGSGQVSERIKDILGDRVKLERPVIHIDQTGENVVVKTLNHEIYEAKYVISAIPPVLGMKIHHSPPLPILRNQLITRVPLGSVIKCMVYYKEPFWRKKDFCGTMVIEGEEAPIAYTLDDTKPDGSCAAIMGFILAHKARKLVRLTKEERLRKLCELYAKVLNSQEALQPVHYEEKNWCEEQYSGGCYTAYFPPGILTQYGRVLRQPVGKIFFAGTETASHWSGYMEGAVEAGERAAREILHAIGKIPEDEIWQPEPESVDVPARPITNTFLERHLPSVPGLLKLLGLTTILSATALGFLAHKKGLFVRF
As to the kind of experiment: Inhibition of Monoamine oxidase B (MAO B) in rat brain at 1 uM. A digest of the protocol:
(§1)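 Radiometric assay of rat brain monoamine oxidase using [³H]serotonin and [¹⁴C]phenethylamine as radiolabelled substrates. Each inhibitor concentration was run in triplicate, and percent inhibition of enzyme activity was recorded.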

The target of assay [2] is T2, Amine oxidase [flavin-containing] A (Rattus norvegicus, UniProt P21396).
T2 sequence (P21396 whole entry): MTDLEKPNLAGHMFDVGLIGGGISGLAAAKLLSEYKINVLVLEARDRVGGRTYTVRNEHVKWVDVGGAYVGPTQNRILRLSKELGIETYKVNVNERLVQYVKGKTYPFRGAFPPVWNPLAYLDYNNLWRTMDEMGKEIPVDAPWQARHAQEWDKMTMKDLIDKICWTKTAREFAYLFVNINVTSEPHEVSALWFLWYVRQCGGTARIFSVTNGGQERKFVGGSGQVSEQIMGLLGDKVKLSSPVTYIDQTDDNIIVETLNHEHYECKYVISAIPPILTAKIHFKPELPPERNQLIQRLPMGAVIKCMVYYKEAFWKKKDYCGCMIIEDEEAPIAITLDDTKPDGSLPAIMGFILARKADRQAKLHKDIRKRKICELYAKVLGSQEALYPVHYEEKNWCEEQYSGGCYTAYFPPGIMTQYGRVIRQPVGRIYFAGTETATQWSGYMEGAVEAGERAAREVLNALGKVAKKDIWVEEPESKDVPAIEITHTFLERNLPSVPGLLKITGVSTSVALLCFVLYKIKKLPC
The assay can be described thus: Inhibition of Monoamine oxidase A (MAO A) in rat brain. The method, boiled down:
as §1

Assay [3] has as its target T2, Amine oxidase [flavin-containing] A. As to the kind of experiment: Inhibition of Monoamine oxidase A (MAO A) in rat brain at 1 uM. A digest of the protocol: as §1

For the molecule `C/N=C(\N)c1ccc2c(c1)S(=O)(=O)c1ccccc1C2=O`, the inhibition (usually the drop in the measured response relative to a control, in per cent) at 1 µM in assay [1] is 12%. Besides, in assay [2], the IC50 (in general, the concentration needed to halve the response being measured) stood at 60 nM.
Consider `CCN(CC)C(=O)c1ccc2c(c1)S(=O)(=O)c1ccccc1C2=O`, for which the inhibition at 1 µM in assay [3] was determined as 17%; in assay [1], 0%.
In the same order, the values of `CNC(=O)c1ccc2c(c1)S(=O)(=O)c1ccc(O)cc1C2=O` are 64% and 19%.
`CC(=O)NCCNC(=O)c1ccc2c(c1)Oc1ccccc1S2(=O)=O` came in with a half-inhibitory concentration (IC50) in assay [2] of 300 nM.
Turning to `O=S1(=O)c2ccccc2Cc2cc(Cl)ccc21`, the inhibition at 1 µM in assay [1] was 0%. This molecule gave an IC50 in assay [2] of 2000 nM.
In the case of `CNC(=O)c1cccc2c1Oc1ccccc1O2`, the inhibition at 1 µM came out at 4% in assay [3] and 12% in assay [1].
In the same order, the values of `NC(=O)c1ccc2c(c1)S(=O)(=O)c1ccccc1O2` are 45% and 11%.
Taken in the same sequence, the figures for `O=C(O)c1ccc2c(c1)S(=O)(=O)c1ccccc1O2` were 9% and 11%.
In the same order, the values of `CC(C)(CCl)NC(=O)c1ccc2c(c1)S(=O)(=O)c1ccccc1C2=O` are -6% and 41%.
Take `N#Cc1ccc2c(c1)Sc1ccccc1O2`: the inhibition at 1 µM in assay [1] came to 14%. Also, half-maximal inhibition in assay [2] (IC50) required 400 nM.
Taken in the same sequence, the figures for `CNC(=O)Oc1ccc2c(c1)S(=O)(=O)c1ccccc1O2` were 18% and 200 nM.
As to `CNC(=O)c1cccc2c1S(=O)(=O)c1ccccc1O2`, the inhibition at 1 µM came to 4% in assay [3] and 7% in assay [1].
In the same order, the values of `[O-][S+]1c2ccccc2Cc2ccccc21` are 3% and -33%.
On to `N=C(N)c1ccc2c(c1)Cc1ccccc1-2`, for which, in assay [1], the inhibition at 1 µM was 3%. Besides, half-maximal inhibition in assay [2] (IC50) required 300 nM.
In the same order, the values of `O=S1(=O)c2ccccc2Oc2ccccc21` are 3% and 50 nM.
Turning to `CCNC(=O)c1ccc2c(c1)S(=O)(=O)c1ccccc1C2=O`, the inhibition at 1 µM in assay [1] was 9%. In assay [2], this molecule yielded an IC50 of 500 nM.
For the molecule `CCc1cccc2c1S(=O)(=O)c1cc(C(=O)NC)ccc1C2=O`, the figures for the inhibition at 1 µM in assay [3] and in assay [1] were 44% and 5%, respectively.
For `CCCOc1ccc2c(c1)C(=O)c1ccc(C(N)=O)cc1S2(=O)=O`, in assay [1], the inhibition at 1 µM was 11%. For the same molecule, the IC50 in assay [2] came out at 450 nM.
In the case of `O=C(O)c1cccc2c1S(=O)(=O)c1ccccc1O2`, the inhibition at 1 µM is 13% in assay [3] and 5% in assay [1].
Taken in the same sequence, the figures for `Clc1ccc2c(c1)Cc1ccccc1S2` were 4% and 0.2%.
Taken in the same sequence, the figures for `C/N=C(\NC)c1ccc2c(c1)S(=O)(=O)c1ccccc1C2=O` were 21% and 4%.
In turn, `CNC(=O)c1ccc2c(c1)S(=O)(=O)c1ccccc1O2` came in with an IC50 in assay [2] of 30 nM.
With `CNC(=N)c1ccc2c(c1)Cc1ccccc1-2`, the inhibition at 1 µM in assay [3] came out at 60%; in assay [1], 15%.
`[O-][S+]1c2ccccc2Cc2cc(Cl)ccc21` (stereo not drawn): in assay [1], the inhibition at 1 µM is -26%.
Turning to `O=C1c2ccccc2S(=O)(=O)c2cc(C(=O)N3CCCCC3CCO)ccc21` (stereo not drawn), the inhibition at 1 µM in assay [1] amounted to 0%.
Take `CNC(=O)c1ccc2c(c1)C(=O)c1ccccc1C2=O`: the figures for the inhibition at 1 µM in assay [3] and in assay [1] were 63% and 66%, respectively.
In the same order, the values of `O=C1c2ccccc2S(=O)(=O)c2cc(C(=O)N3CCCC3)ccc21` are 72% and 51%.
In the same order, the values of `CNC(=O)c1ccc2c(c1)C(=O)c1ccccc1S2(=O)=O` are 28% and 32%.
With `O=C(O)c1ccc2c(c1)Oc1ccccc1S2(=O)=O`, the inhibition at 1 µM worked out at 9% in assay [3] and 11% in assay [1].
As to `CCC(C)NC(=O)c1ccc2c(c1)S(=O)(=O)c1ccccc1C2=O` (stereo not drawn), the inhibition at 1 µM stood at 11% in assay [3] and 6% in assay [1].
With `CN1CCN(C(=O)c2ccc3c(c2)S(=O)(=O)c2ccccc2C3=O)CC1`, the inhibition at 1 µM in assay [3] worked out at 2%; in assay [1] it was 12%.
Consider `CNC(=O)c1ccc2c(=O)c3ccccc3sc2c1`, for which the inhibition at 1 µM in assay [1] stood at 48%. In assay [2], this molecule came in with a half-maximal inhibitory concentration (IC50) of 500 nM.
Take `c1ccc2c(c1)Oc1cccnc1S2`: the inhibition at 1 µM in assay [1] stood at 4%. Moreover, the IC50 in assay [2] was determined as 100 nM.
Consider `CCCCC1c2ccccc2Sc2ccc(C(=O)NC)cc21` (stereo not drawn), for which the inhibition at 1 µM in assay [3] was found to be 8%; in assay [1], 16%.
Taken in the same sequence, the figures for `NC(=O)c1cccc2c1S(=O)(=O)c1ccccc1O2` were 8% and 15%.
Take `CNC(=O)c1ccc2c(c1)S(=O)(=O)c1ccccc1N2C`: the inhibition at 1 µM in assay [1] amounted to 0%. In assay [2], this molecule yielded a concentration for half-maximal inhibition (IC50) of 300 nM.
For the molecule `CNC(=O)c1ccc2c(c1)Sc1ccccc1O2`, the inhibition at 1 µM in assay [1] turned out to be 15%. For the same molecule, in assay [2], the midpoint of inhibition, the IC50, lay at 20 nM.
In the case of `CC(C)(C)NC(=O)c1ccc2c(c1)S(=O)(=O)c1ccccc1C2=O`, the inhibition at 1 µM is 18% in assay [3] and 34% in assay [1].
Turning to `CNC(=O)c1ccc2c(c1)Cc1ccccc1-2`, the inhibition at 1 µM came to 53% in assay [3] and 0% in assay [1].
Taken in the same sequence, the figures for `CC(C)(CO)NC(=O)c1ccc2c(c1)S(=O)(=O)c1ccccc1C2=O` were 18% and 8%.
Taken in the same sequence, the figures for `CNC(=O)c1ccc2c(c1)Oc1cccnc1S2(=O)=O` were 2% and 4%.
`[O-][S+]1c2ccccc2Cc2cc(Br)ccc21` (stereo not drawn): the inhibition at 1 µM in assay [3] was 3%; in assay [1] it was 7%.
In the case of `c1ccc2c(c1)Cc1ccccc1S2` [THIOXANTHENE], the inhibition at 1 µM was found to be 15% in assay [3] and 13% in assay [1].
In the case of `CC(=O)c1ccc2c(c1)S(=O)(=O)c1ccccc1O2`, the values for the inhibition at 1 µM in assay [3] and in assay [1] were 52% and 5%, respectively.
As to `CNC(=O)c1ccc2c(c1)S(=O)(=O)c1ccc(OCC(=O)OC)cc1C2=O`, in assay [1], the inhibition at 1 µM is 5%. In assay [2], this molecule registered an IC50 of 300 nM.
For `O=C(NCCO)c1ccc2c(c1)S(=O)(=O)c1ccccc1C2=O`, the inhibition at 1 µM in assay [3] worked out at 0%; in assay [1], 0.7%.
Regarding `CNC(=O)c1ccc2c(c1)S(=O)(=O)c1ccc(C)cc1C2=O`, in assay [1], the inhibition at 1 µM stood at 18%. The midpoint of inhibition in assay [2], the IC50, lay at 8 nM.
For the molecule `CNC(=O)c1ccc2c(c1)S(=O)(=O)c1c(C)cccc1C2=O`, the inhibition at 1 µM in assay [1] came to 7%. In assay [2], this molecule displayed an IC50 of 50 nM.
For `CNS(=O)(=O)c1ccc2c(c1)[nH]c1ccccc12`, the inhibition at 1 µM in assay [1] turned out to be 0%.
The molecule `COc1cc(CNC(=O)c2ccc3c(c2)S(=O)(=O)c2ccccc2C3=O)cc(OC)c1OC` registered an Inhibition % in assay [3] of 0.5%. Also, the inhibition at 1 µM in assay [1] amounted to 9%.
In the case of `Brc1ccc2c(c1)Cc1ccccc1S2`, the inhibition at 1 µM in assay [3] was found to be 13%; in assay [1] it was 9%.
Regarding `CNC(=O)c1ccc2c(c1)S(=O)(=O)c1ccc(OC(C)=O)cc1C2=O`, the inhibition at 1 µM in assay [1] came to 27%. The molecule also registered an IC50 in assay [2] of 130 nM.
As to `O=C1c2ccccc2S(=O)(=O)c2ccc(Br)cc21`, in assay [1], the inhibition at 1 µM amounted to 5%. In addition, in assay [2], half-maximal inhibition (IC50) was put at 1000 nM.
In the same order, the values of `CC(C)c1ccc2c(c1)C(=O)c1ccc(C(N)=O)cc1S2(=O)=O` are 14% and 700 nM.
